Measurements collected from several papers.
Compare with care: the assays were run in different laboratories.
Target: Death-associated protein kinase 3 (DAPK3, Homo sapiens, UniProt O43293)

SMILES	read-out	action	technique	tested at	quantity	result
C#Cc1cccc(Nc2ncnc3cc(OCCOC)c(OCCOC)cc23)c1	cell-free assay			0.5 µM	remaining signal	95.4%
Cc1nc(C2CCN(C(=O)c3ccc(OC(F)(F)F)cc3N)CC2)c2ncc(N3CCN(C)CC3)cc2n1	cell-free assay		competition with immobilised ligand	1 µM	remaining binding	100%
CN1CC(Oc2cnc(C#N)cc2-c2ccn3nc(NC(=O)C4CC4)cc3c2)C1	enzyme activity	inhibitor		1 µM	inhibition	4%
Cc1ccc(NC(=O)c2ccc(C)c(C(F)(F)F)c2)cc1C#Cc1nn(C2CCC(O)CC2)c2ncnc(N)c12 (stereo not shown)	cell-free assay			10 µM	remaining signal	110%
Cc1nc(Cc2cccc(C(F)(F)F)c2)sc1-c1ccc(C(N)=O)nc1	cell-free assay		competition with immobilised ligand	1 µM	remaining binding	88%
COc1cc(-c2cc(-c3ccc(N4CCNCC4)cc3)cnc2C)cc(OC)c1OC	enzyme activity	inhibitor		0.1 µM	inhibition	1%
COc1cc2ncnc(Nc3ccc(F)c(Cl)c3)c2cc1OCCCN1CCOCC1	cell-free assay			0.5 µM	remaining signal	95.7%
CCCCN(CCCC)C(=O)CN1C[C@H](c2cc(OC)c3c(c2)OCO3)[C@@H](C(=O)O)[C@@H]1CC(C)(C)CCC	cell-free assay		competition with immobilised ligand	1 µM	remaining binding	100%
COc1cc2ncnc(Nc3ccc(Oc4ccccc4)cc3C)c2cc1OC	enzyme activity	inhibitor		1 µM	inhibition	-4%
CCCOc1ccc(OC)c(F)c1C(=O)c1ccc(C(=O)N[C@@H]2CNC[C@H]2NC(=O)c2ccc3[nH]ncc3c2)cc1	enzyme activity	inhibitor		10 µM	remaining activity	40%
Oc1cccc(-c2nc(N3CCOCC3)c3oc4ncccc4c3n2)c1	cell-free assay			0.5 µM	remaining signal	93.1%
CSc1cccnc1N1CCN(Cc2nc3ccccc3[nH]2)CC1	cell-free assay		competition with immobilised ligand	1 µM	remaining binding	100%
Cc1cc(NC(=O)c2cccc3cc(-c4cccc5[nH]nc(N)c45)ccc23)ccc1F	enzyme activity	inhibitor		0.1 µM	activity vs control	105%
C[C@H](c1cccc(C#N)c1)n1cc(Cl)cc(C(N)=O)c1=N	cell-free assay		competition with immobilised ligand	1 µM	remaining binding	100%
Cc1ccc(C(=O)Nc2ccc(CN3CCN(C)CC3)c(C(F)(F)F)c2)cc1C#Cc1cnc2cccnn12	enzyme activity	inhibitor		23.5 nM	remaining activity	99%
CC(C)(C)c1nc(-c2cccc(NS(=O)(=O)c3c(F)cccc3F)c2F)c(-c2ccnc(N)n2)s1	enzyme activity	inhibitor	radiometric	1 µM	remaining activity	54%
N#CCCc1ccc2c(c1)-c1[nH]c3ccc([N+](=O)[O-])cc3c1CC(=O)N2	cell-free assay			0.5 µM	remaining signal	99.3%
Cc1cc(NC(=O)c2cccc(S(F)(F)(F)(F)F)c2)cc(-n2ccn3nc(-c4cccnc4)cc23)c1	cell-free assay		competition with immobilised ligand	1 µM	remaining binding	100%
O=C(Nc1cnn(-c2csc(C(=O)NC3COC3)c2)c1)Nc1c(F)cccc1Cl	enzyme activity	inhibitor		5 µM	remaining activity	108%
Clc1ccc(Nc2nnc(Cc3ccncc3)c3ccccc23)cc1	cell-free assay			0.5 µM	remaining signal	107%
CN([C@@H]1CCc2c(CC(=O)O)c3ccccc3n2C1)S(=O)(=O)c1ccc(F)cc1	cell-free assay		competition with immobilised ligand	1 µM	remaining binding	87%
Cc1ccc(Nc2nccc(N(C)c3ccc4c(C)n(C)nc4c3)n2)cc1S(N)(=O)=O	enzyme activity	inhibitor		0.3 µM	inhibition	-7%
